For experiment [1], the target named is human 20S proteasome trypsin-like (T-L, β2) site (Homo sapiens, UniProt P49720+Q99436). Kind of experiment: Fluorogenic assay for 20S human proteasome inhibition, trypsin-like site. The class given is biochemical.
For experiment [2], the target named is human 20S proteasome caspase-like (C-L, β1) site (Homo sapiens, UniProt P28072+Q99436). Kind of experiment: Fluorogenic assay for 20S human proteasome inhibition, caspase-like site. The experiment is classed as biochemical.
The target of the next experiment is FAS (Homo sapiens, UniProt P49327). Nature of the experiment: Activity-based in situ competitive labelling against ABPP probe 28, FAS band. The experiment is classed as cell-based. Particulars: MCF-7 cells, 30 min preincubation with inhibitor, then 10 µM probe 28 for 30 min. Summed up:
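Cells at 80–90% confluency were washed and given serum-free medium with test compound (10–100 µM; 1, 2.5, 5, 10-fold excess over probe) or DMSO, 30 min at 37 °C, 5% CO2. Alkyne probe was added (10 µM final) for 30 min. Soluble lysate (1% NP-40/1% deoxycholate, ~1.0 mg/mL) was clicked to TAMRA-N3 (100 µM; 1 mM CuSO4, 1 mM TCEP, 100 µM TBTA) for 1–1.5 h, RT, dark. Read-out: 10% SDS-PAGE, in-gel fluorescence.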

Experiment [3] concerns the target ChT-L (proteasome beta-5, PSB-5) (Homo sapiens, UniProt P20618+P28074). Kind of experiment: Activity-based in situ competitive labelling against ABPP probe 28, ChT-L. Particulars: MCF-7 cells, 30 min preincubation with inhibitor, then 10 µM probe 28 for 30 min. The experiment is classed as cell-based.
The target in another experiment is human FAS-TE (Homo sapiens, UniProt P49327). Kind of experiment: Fluorogenic assay for human FAS-TE inhibition. The class given is biochemical. The following applies: for reduction (drop) of FAS-TE activity: compared to 21.
Sequence of human FAS-TE (P49327 2207-2511 limits assumed): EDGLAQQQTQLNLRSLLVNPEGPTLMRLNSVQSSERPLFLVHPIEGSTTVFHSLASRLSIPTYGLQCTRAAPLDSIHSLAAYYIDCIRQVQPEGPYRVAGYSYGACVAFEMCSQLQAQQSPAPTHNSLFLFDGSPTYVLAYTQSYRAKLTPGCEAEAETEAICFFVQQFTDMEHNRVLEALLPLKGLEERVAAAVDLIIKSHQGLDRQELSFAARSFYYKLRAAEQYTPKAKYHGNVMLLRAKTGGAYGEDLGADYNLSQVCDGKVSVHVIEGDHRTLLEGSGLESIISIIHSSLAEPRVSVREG
Experiment [4] deals with human 20S proteasome chymotrypsin-like (ChT-L, β5) site (Homo sapiens, UniProt P20618+P28074). Nature of the experiment: Fluorogenic assay for 20S human proteasome inhibition, chymotrypsin-like site. The experiment is classed as biochemical. Particulars: compared to the diastereomeric β-lactone 21.

Structures are written as SMILES.

Sequence of FAS (P49327 whole entry): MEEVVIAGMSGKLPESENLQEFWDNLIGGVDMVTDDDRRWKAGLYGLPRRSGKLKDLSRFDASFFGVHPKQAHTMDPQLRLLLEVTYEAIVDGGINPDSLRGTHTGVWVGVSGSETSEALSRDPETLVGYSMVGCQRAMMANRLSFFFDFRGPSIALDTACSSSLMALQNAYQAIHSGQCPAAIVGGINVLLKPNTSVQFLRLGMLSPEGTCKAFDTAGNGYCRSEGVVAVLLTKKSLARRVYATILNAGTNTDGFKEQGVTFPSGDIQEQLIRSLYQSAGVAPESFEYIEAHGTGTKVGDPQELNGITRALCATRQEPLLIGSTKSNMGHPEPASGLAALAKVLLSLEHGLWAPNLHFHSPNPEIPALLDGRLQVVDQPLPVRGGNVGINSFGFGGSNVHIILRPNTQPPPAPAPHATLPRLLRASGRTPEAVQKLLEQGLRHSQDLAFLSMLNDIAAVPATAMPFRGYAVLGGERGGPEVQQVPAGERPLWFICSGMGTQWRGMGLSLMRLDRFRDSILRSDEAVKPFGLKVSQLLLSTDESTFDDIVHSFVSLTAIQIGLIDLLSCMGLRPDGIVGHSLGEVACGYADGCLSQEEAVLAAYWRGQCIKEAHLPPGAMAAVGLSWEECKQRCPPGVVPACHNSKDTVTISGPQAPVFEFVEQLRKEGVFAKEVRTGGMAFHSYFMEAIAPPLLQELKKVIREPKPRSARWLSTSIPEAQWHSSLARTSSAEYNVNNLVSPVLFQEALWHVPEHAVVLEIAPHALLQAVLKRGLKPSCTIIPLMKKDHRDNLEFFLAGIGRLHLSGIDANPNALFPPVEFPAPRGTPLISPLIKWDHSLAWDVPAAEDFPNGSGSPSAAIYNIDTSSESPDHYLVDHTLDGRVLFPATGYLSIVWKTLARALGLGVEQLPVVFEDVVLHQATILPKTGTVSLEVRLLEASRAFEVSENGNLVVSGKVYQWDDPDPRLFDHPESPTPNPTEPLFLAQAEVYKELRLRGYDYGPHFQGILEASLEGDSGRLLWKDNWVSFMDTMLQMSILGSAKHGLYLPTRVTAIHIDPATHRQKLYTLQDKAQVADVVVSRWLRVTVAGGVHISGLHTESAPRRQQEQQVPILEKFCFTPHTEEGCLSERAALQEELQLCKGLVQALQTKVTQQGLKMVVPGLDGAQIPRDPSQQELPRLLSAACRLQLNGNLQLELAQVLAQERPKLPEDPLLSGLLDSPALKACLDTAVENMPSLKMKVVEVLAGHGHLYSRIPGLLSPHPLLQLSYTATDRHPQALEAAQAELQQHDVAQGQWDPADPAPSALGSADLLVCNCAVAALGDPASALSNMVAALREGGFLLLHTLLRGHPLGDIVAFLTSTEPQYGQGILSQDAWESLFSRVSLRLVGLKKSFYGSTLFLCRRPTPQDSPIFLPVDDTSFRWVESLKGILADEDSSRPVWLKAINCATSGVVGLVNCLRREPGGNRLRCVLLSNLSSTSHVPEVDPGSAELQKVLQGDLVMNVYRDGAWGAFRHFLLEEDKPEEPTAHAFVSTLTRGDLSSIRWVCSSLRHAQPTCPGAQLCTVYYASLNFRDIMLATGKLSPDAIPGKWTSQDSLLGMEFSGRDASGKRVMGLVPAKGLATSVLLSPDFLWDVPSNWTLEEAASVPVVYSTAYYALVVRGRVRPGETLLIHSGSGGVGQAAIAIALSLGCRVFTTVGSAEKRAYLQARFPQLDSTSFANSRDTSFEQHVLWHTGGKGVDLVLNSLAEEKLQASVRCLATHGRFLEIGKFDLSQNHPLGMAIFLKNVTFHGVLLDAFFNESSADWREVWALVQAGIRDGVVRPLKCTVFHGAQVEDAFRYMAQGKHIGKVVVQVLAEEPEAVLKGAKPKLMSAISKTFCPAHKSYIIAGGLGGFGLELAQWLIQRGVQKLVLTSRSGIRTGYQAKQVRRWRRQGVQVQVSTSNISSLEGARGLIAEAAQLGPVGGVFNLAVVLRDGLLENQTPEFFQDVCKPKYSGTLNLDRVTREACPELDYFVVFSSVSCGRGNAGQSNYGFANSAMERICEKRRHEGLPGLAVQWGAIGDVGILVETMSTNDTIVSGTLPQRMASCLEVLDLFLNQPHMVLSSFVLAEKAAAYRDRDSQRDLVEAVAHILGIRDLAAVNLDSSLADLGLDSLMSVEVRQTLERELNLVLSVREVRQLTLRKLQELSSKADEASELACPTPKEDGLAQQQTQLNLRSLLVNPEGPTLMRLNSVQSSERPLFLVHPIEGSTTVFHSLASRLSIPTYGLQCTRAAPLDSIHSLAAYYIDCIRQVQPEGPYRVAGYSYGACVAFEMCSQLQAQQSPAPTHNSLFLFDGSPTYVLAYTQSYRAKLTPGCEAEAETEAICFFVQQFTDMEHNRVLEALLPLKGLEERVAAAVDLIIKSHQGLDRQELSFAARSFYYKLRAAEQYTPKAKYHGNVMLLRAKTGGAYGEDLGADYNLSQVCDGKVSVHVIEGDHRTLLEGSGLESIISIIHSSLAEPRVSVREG

In general, IC50 refers to the concentration needed to halve the response being measured. `CCCCCC[C@@H]1C(=O)O[C@H]1C(=O)NCCCC[C@H](NC(=O)[C@H](C)NC(=O)c1ccc(Br)cc1)C(=O)OCc1ccccc1` [compound 20] gave an IC50 in experiment [1] greater than 100 µM.
As to `CCCCCCCCCCC[C@@H](C[C@@H]1OC(=O)[C@H]1CCCCCC)OC(=O)[C@H](CC(C)C)NC=O` [orlistat, Tetrahydrolipstatin, reference compound], the IC50 in experiment [2] and in experiment [1] was greater than 100 µM each time.
`CCCCCC[C@]1(C)C(=O)O[C@H]1C(=O)NCCCC[C@H](NC(=O)[C@H](C)NC(=O)OCc1ccccc1)C(=O)OCc1ccccc1` [compound 25]: in experiment [1], the IC50 is greater than 100 µM. At FAS, the “excess of inhibitor over probe 28 that resulted in FAS signal reduction” value is listed as “not able to compete effectively”. Also, the “excess of inhibitor over probe 28 that resulted in ChT-L signal reduction” value in experiment [3] was “not able to compete effectively”.
Take `CCCCCC[C@@H]1C(=O)O[C@H]1C(=O)NCCCC[C@@H]1NC(=O)N([C@@H](C)C(=O)OCc2ccccc2)C1=O` [compound 22]: the IC50 is 7.93 ± 0.21 µM in experiment [2] and greater than 100 µM in experiment [1].
On to `CCCCCC[C@@H]1C(=O)O[C@H]1C(=O)NCCCC[C@H](NC(=O)OCc1ccccc1)C(=O)N[C@@H](C)C(=O)OCc1ccccc1` [compound 21], for which the IC50 in experiment [2] and in experiment [1] was greater than 100 µM in each case. For the same compound, the “excess of inhibitor over probe 28 that resulted in FAS signal reduction” value at FAS is 10 fold. Further, the “potency against FAS-TE compared to orlistat” value on human FAS-TE (ratio of IC50 values, more potent than orlistat) was found to be 3 X. Moreover, in experiment [3], the “excess of inhibitor over probe 28 that resulted in ChT-L signal reduction” value worked out at 2.5 fold.
With `CCCCCC[C@H]1C(=O)O[C@@H]1C(=O)NCCCC[C@H](NC(=O)OCc1ccccc1)C(=O)N[C@@H](C)C(=O)OCc1ccccc1` [compound 23], in experiment [4], the “reduction of proteasome ChT-L activity” value is reported as ~ 8 fold. In addition, the 50% inhibitory concentration (IC50) in experiment [2] and in experiment [1] was greater than 100 µM throughout. In addition, the “reduction (drop) of FAS-TE activity” value at human FAS-TE is ~ 8 fold.
Turning to `C#Cc1ccc(COC(=O)[C@H](C)NC(=O)[C@H](CCCCNC(=O)[C@@H]2OC(=O)[C@H]2CCCCCC)NC(=O)OCc2ccccc2)cc1` [compound 28], the IC50 in experiment [2] and in experiment [1] was greater than 100 µM in each case. In addition, the “reduction (drop) of FAS-TE activity” value at human FAS-TE is reported as ~ 2.5 fold.
Compound `CCCCCC[C@@H]1C(=O)O[C@H]1C(=O)NCCCC[C@H](NC(=O)[C@H](C)NC(=O)OCc1ccccc1)C(=O)OCc1ccccc1` [compound 17] registered an IC50 in experiment [1] greater than 100 µM.
Compound `CCCCCC[C@@]1(C)C(=O)O[C@H]1C(=O)NCCCC[C@H](NC(=O)[C@H](C)NC(=O)OCc1ccccc1)C(=O)OCc1ccccc1` [compound 27] returned an IC50 in experiment [1] greater than 100 µM.
The compound `CCCCCC[C@H]1C(=O)O[C@@H]1C(=O)NCCCC[C@H](NC(=O)CNC(=O)OCc1ccccc1)C(=O)OCc1ccccc1` [compound 24] had an IC50 in experiment [1] greater than 100 µM.
`CCCCCC[C@@]1(C)C(=O)O[C@@H]1C(=O)NCCCC[C@H](NC(=O)[C@H](C)NC(=O)OCc1ccccc1)C(=O)OCc1ccccc1` [compound 26] showed an IC50 in experiment [1] greater than 100 µM.
In experiment [1], `CCCCCC[C@@H]1C(=O)O[C@H]1C(=O)NCCCC[C@H](NC(=O)CNC(=O)OCc1ccccc1)C(=O)OCc1ccccc1` [compound 18] registered an IC50 greater than 100 µM. Besides, on human FAS-TE (relative to derivative 17), the “drop in potency against FAS-TE” value is reported as ~ 3 fold.
